Assay: Toxicity liver stage against HepG2, at 10uM
Assay type: cell-based
Design: test concentration 10 uM, cell line HepG2-A16-CD81EGFP
Details: human, HepG2-A16-CD81EGFP cells; read-out: INHIBITION
Procedure, shortened: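 Uninfected HepG2-A16-CD81EGFP cells, 3 × 10^3 per well, 1536-well, plated on prespotted compound at 10 μM final, parasite-free screening media added to match infected plates; puromycin 10 μM positive, DMSO 0.5% negative; run in parallel with 48 h PbLuc assay at 37 °C, 5% CO2; viability by CellTiter-Glo luminescence, normalized to controls.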

Structure (SMILES)	cytotoxicity at 10 µM [%]
CN1CCCC1CCn1ccnc1-c1nc(-c2ccccc2)no1 (stereo not given)	-5.35
Cc1cnn(C2CCCN(C(=O)c3cn4ccccc4n3)C2)c1 (stereo not given)	-6.35
Cc1ncc(-c2ccnc(N3CCCCCC3)n2)c(-c2cccnc2)n1	6.21
COc1cc(C)cc(C(C(=O)O)N2CCN(C3CCCC3)CC2)c1OC (stereo not given)	-4.27
Oc1cccc(C2CN(c3nnc(C4CC4)s3)CCO2)c1 (stereo not given)	1.07
O=C1CC2(CCCCN2C(=O)c2cccs2)CN1CC1CC1 (stereo not given)	2.67
Cc1cccc2nc(CNC(=O)N3CCC(N4CC=CC4)C3)cn12 (stereo not given)	5.88
Cc1ccc(CN(C)C(=O)c2cc3c(c(S(N)(=O)=O)c2)CCC3)o1	-52.5
C[C@@H]1CN(C(=O)c2cn(CCN3CCCCC3)nn2)C[C@H](C)O1	4.89
CCNC(=O)[C@@H]1CCCN1[C@@H](C(=O)NC)c1ccccc1	7.77
Cc1cnn(CC2CCCN2CC(=O)Nc2cc(C)on2)c1 (stereo not given)	-26.7
COCCO[C@@H]1CCN(C(=O)c2ccc(C)o2)[C@@H]1Cc1cccnc1	-12.2
NC(=O)C1CCCN1C1CCN(C(=O)c2cccc3c2OCO3)CC1 (stereo not given)	-0.353
CN1CC2(CCC1=O)CCN(CC[C@@H](O)c1ccccc1)CC2	-0.355
CN(C)CCCn1ccc(-c2cccc(-c3cncnc3)c2)n1	2.51
CCc1nnc(CN2CCc3[nH]c(-c4ccc(OC)cc4)nc3C2)o1	-132
Cc1nn(C)cc1NC(=O)CC1CCN(CCc2ccccc2)CC1	-4.92
CC(NC(=O)CSCC#N)c1cccc(Cl)c1 (stereo not given)	-3.06
CN1CC2(CCN(C(=O)C3CCC3)CC2)COc2ccccc2S1(=O)=O	10.2
CCc1nccc(CN2CCC(CNC(=O)C3CCC(C)CC3)C2)n1 (stereo not given)	-4.51
O=C(Nc1c(N2CCCC2)cccc1N1CCCC1)c1cnsn1	-43
CNc1ccc(CC2CCCN(Cc3c[nH]cn3)C2)nn1 (stereo not given)	-1.71
CN(C)C(=O)[C@@H]1C[C@@H]2CCN(C3CCOCC3)C[C@H]2O1	7.86

Structure (SMILES)	cytotoxicity at 10 µM [%]
COc1ccc(C2CC(=O)Oc3cc(C)[nH]c(=O)c32)cc1O (stereo not given)	-4.47
COc1ccccc1OCc1cc(C(=O)N2CCOCC2CO)n[nH]1 (stereo not given)	-3.94
CCc1ccc(OCC(O)CN2CCN(CC)CC2)cc1 (stereo not given)	-6.54
Cn1cc(CN2C[C@@H]3COC[C@]3(C(=O)NCc3ccccn3)C2)cn1	-1.07
COCC1COCCC12CCN(Cc1cccs1)CC2 (stereo not given)	6.13
Cc1nc(CNC(=O)NC2CC(C)(C)OC2(C)C)sc1C (stereo not given)	-3.77
Cc1cc(C)nc(NC2CCC(=O)N(C)C2)n1 (stereo not given)	-4.83
CN(C)c1ccc(CNCc2cnc(N3CCOCC3)nc2)cn1	9.44
N#Cc1cccc(CN2CC3(CCCCN3c3cncnc3)CC2=O)c1 (stereo not given)	2.53
COc1ccc(C(=O)C2CCCN(Cc3ccc(C)o3)C2)c(OC)c1 (stereo not given)	1.17
CCC1CN(C(=O)Cc2coc(-c3ccccc3)n2)CCO1 (stereo not given)	3.06
CS(=O)(=O)NCC(=O)NC1CCCN(c2ccccn2)C1 (stereo not given)	1.76
O=C(C(CNCc1cccc(O)c1)c1ccccc1)N1CCOCC1 (stereo not given)	-2.06
Cn1cnc2c1CCN(Cc1csc(-c3ccco3)n1)C2	-17.4
CCOCC1CN(S(=O)(=O)C2CC2)Cc2cnn(C)c21 (stereo not given)	-66.8
CC(C)n1ccnc1C1CCN(Cc2ccc(C(F)(F)F)c(F)c2)CC1	-7.43
CCN1CCN(C(=O)c2ccc(=O)n(C)c2)c2ccccc21	-1.64
CCS(=O)(=O)N1CCC2(CC1)CC(COC)N(c1ncccn1)C2 (stereo not given)	5.57
CC(C)CC(=O)N1Cc2ccccc2CC1C(=O)Nc1nccs1 (stereo not given)	-135
NCCn1cc(C(=O)N2CCNC(=O)C2c2cccc(F)c2)nn1 (stereo not given)	3.62
CCOc1ccccc1-c1noc(CN2CCOC(CN(C)C)C2)n1 (stereo not given)	-5
CCCNC(=O)c1cc(Br)cc(S(=O)(=O)N2CCOCC2)c1F	-5.12
